According to ChEMBL document CHEMBL2396592, “Discovery of Dap-3 polymyxin analogues for the treatment of multidrug-resistant Gram-negative nosocomial infections” (J Med Chem, 2013):
≈ marks a conversion by molar mass, not a printed value. *1 amine or outer side, *2 acyl side, *3 side chain or, on linkers, in order; H or OH if unused. Where a SMILES comes first, the peptide text is derived from it. Bridges are numbered along the chain shown (N, C = ends). [ ]: non-standard residue; d: D form. The star is where a group is joined. Isonicotinoyl(2-Ph) = O=C(c1ccnc(-c2ccccc2)c1)*; X12 = O=C(c1ccc(Cl)c(-c2ccccc2)c1)*; X16 = COc1cc(C(=O)*)cc(-c2ccccc2)n1; X19 = O=C(c1ccnc(-c2cccc(Cl)c2)c1)*; X15 = N#Cc1ccc(C(=O)*)cc1-c1ccccc1; X9 = COc1ccc(-c2cc(C(=O)*)ccn2)cc1; 2Naphthoyl = O=C(c1ccc2ccccc2c1)*; X8 = N#Cc1cc(C(=O)*)ccc1-c1ccccc1; X18 = c1ccc(-c2cccc(N*)c2)cc1; X6 = CC[C@H](C)CCCCC(=O)*; Dab = NCC[C@H](N)C(=O)O; Dap = NC[C@H](N)C(=O)O; CO = O=C([*:1])[*:2]

What was measured:
[1] = Cytotoxicity against human RPTEC after 24 hrs by LDH assay; format: cell-based; conditions: RPTEC cells, read-out: TC50
How it was run: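 Primary human renal proximal tubule epithelial cells in REGM (EGF, hydrocortisone, epinephrine, insulin, T3, transferrin, gentamycin/amphotericin-B, FBS). After 72 h of growth at 37 °C, 5% CO2, cells were exposed for 24 h to aqueous compound at 100, 67, 44, 30, 20 and 13 μM. LDH release into the supernatant was measured by kit and TC50 (μM) derived, with PMB and PMBN as controls.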

Escherichia coli = assay: Antibacterial activity against polymyxin-sensitive Escherichia coli isolate 1 assessed as growth inhibition by broth microdilution method; format: functional
Klebsiella pneumoniae = assay: Antibacterial activity against polymyxin-sensitive ESBL-positive Klebsiella pneumoniae clinical isolate 3700 assessed as growth inhibition by broth microdilution method; format: functional
Acinetobacter baumannii [2] = assay: Antibacterial activity against polymyxin-sensitive Acinetobacter baumannii clinical isolate 3167 assessed as growth inhibition by broth microdilution method; format: functional
Acinetobacter baumannii [3] = assay: Antibacterial activity against polymyxin-resistant Acinetobacter baumannii clinical isolate 1649 assessed as growth inhibition by broth microdilution method; format: functional
Acinetobacter baumannii [4] = assay: Bactericidal activity against polymyxin-resistant Acinetobacter baumannii clinical isolate 1649; format: functional
Pseudomonas aeruginosa [5] = assay: Antibacterial activity against polymyxin-sensitive Pseudomonas aeruginosa 1401 assessed as growth inhibition by broth microdilution method; format: functional
How it was run: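 CLSI broth microdilution MIC against P. aeruginosa 1401 (PA01) and 1402 (UC12120), the two strains used in the mouse thigh model.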

Pseudomonas aeruginosa [6] = assay: Antibacterial activity against polymyxin-resistant Pseudomonas aeruginosa clinical isolate 1646 assessed as growth inhibition by broth microdilution method; format: functional
How it was run: (§1)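 Test strain PA-1646 is a P. aeruginosa isolate with a mutated PmrAB two-component system. The system is constitutively active, so the modified lipid A moiety is constantly expressed on the cell surface, giving a polymyxin-resistant phenotype.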

Pseudomonas aeruginosa [7] = assay: Bactericidal activity against polymyxin-resistant Pseudomonas aeruginosa clinical isolate 1646; format: functional; how it was run: as §1

Row | Structure (SMILES) | CC50 at 24 h [1] [µM] | MIC (Escherichia coli) [µg/mL] | MIC (Klebsiella pneumoniae) [µg/mL] | MIC (Acinetobacter baumannii [2]) [µg/mL] | MIC (Acinetobacter baumannii [3]) [µg/mL] | MBC (Acinetobacter baumannii [4]) [µg/mL] | MIC (Pseudomonas aeruginosa [5]) [µg/mL] | MIC (Pseudomonas aeruginosa [6]) [µg/mL] | MBC (Pseudomonas aeruginosa [7]) [µg/mL]
1 | CC(C)C[C@@H]1NC(=O)[C@@H](Cc2ccccc2)NC(=O)[C@H](CCN)NC(=O)[C@@H](NC(=O)[C@H](CN)NC(=O)[C@@H](NC(=O)[C@H](CCN)NC(=O)c2ccc3ccccc3c2)[C@@H](C)O)CCNC(=O)[C@H]([C@@H](C)O)NC(=O)[C@H](CCN)NC(=O)[C@H](CCN)NC1=O (2Naphthoyl-[Dab]T[Dap][Dab][Dab][dF]L[Dab][Dab]T; lactam 4-C) | 51 | 0.125 | 0.125 | 0.25 | 2 | 2 (≈ 1.66 µM) | 0.5 | 4 | 16 (≈ 13.3 µM)
2 | COc1cc(C(=O)N[C@@H](CCN)C(=O)N[C@H](C(=O)N[C@@H](CN)C(=O)N[C@H]2CCNC(=O)[C@H]([C@@H](C)O)NC(=O)[C@H](CCN)NC(=O)[C@H](CCN)NC(=O)[C@H](CC(C)C)NC(=O)[C@@H](Cc3ccccc3)NC(=O)[C@H](CCN)NC2=O)[C@@H](C)O)cc(-c2ccccc2)n1 (X16-[Dab]T[Dap][Dab][Dab][dF]L[Dab][Dab]T; lactam 4-C) | 24 | 0.25 | 0.25 | 0.5 | 4 | 4 (≈ 3.17 µM) | 0.5 | 1 | 1 (≈ 0.793 µM)
3 | CC(C)C[C@@H]1NC(=O)[C@@H](Cc2ccccc2)NC(=O)[C@H](CCN)NC(=O)[C@@H](NC(=O)[C@H](CN)NC(=O)[C@@H](NC(=O)[C@H](CCN)NC(=O)Nc2cccc(-c3ccccc3)c2)[C@@H](C)O)CCNC(=O)[C@H]([C@@H](C)O)NC(=O)[C@H](CCN)NC(=O)[C@H](CCN)NC1=O ({X18-CO}-[Dab]T[Dap][Dab][Dab][dF]L[Dab][Dab]T; lactam 4-C) | 15 | 0.25 | 0.25 | 0.25 | 4 | 4 (≈ 3.21 µM) | 0.5 | 1 | 1 (≈ 0.804 µM)
4 | CC[C@H](C)CCCCC(=O)N[C@@H](CCN)C(=O)N[C@H](C(=O)N[C@@H](CCN)C(=O)N[C@H]1CCNC(=O)[C@H]([C@@H](C)O)NC(=O)[C@H](CCN)NC(=O)[C@H](CCN)NC(=O)[C@H](CC(C)C)NC(=O)[C@@H](Cc2ccccc2)NC(=O)[C@H](CCN)NC1=O)[C@@H](C)O (X6-[Dab]T[Dab][Dab][Dab][dF]L[Dab][Dab]T; lactam 4-C) | 27 | 0.125 | 0.5 | 0.25 | 4 | 4 (≈ 3.32 µM) | 0.5 | 4 | 16 (≈ 13.3 µM)
5 | CC[C@H](C)CCCCC(=O)N[C@@H](CCN)C(=O)N[C@H](C(=O)N[C@@H](CN)C(=O)N[C@H]1CCNC(=O)[C@H]([C@@H](C)O)NC(=O)[C@H](CCN)NC(=O)[C@H](CCN)NC(=O)[C@H](CC(C)C)NC(=O)[C@@H](Cc2ccccc2)NC(=O)[C@H](CCN)NC1=O)[C@@H](C)O (X6-[Dab]T[Dap][Dab][Dab][dF]L[Dab][Dab]T; lactam 4-C) | 72 | 0.125 | 0.125 | 0.125 | 4 | 4 (≈ 3.36 µM) | 0.5 | 1 | 2 (≈ 1.68 µM)
6 | CC(C)C[C@@H]1NC(=O)[C@@H](Cc2ccccc2)NC(=O)[C@H](CCN)NC(=O)[C@@H](NC(=O)[C@H](CN)NC(=O)[C@@H](NC(=O)[C@H](CCN)NC(=O)c2ccc(C#N)c(-c3ccccc3)c2)[C@@H](C)O)CCNC(=O)[C@H]([C@@H](C)O)NC(=O)[C@H](CCN)NC(=O)[C@H](CCN)NC1=O (X15-[Dab]T[Dap][Dab][Dab][dF]L[Dab][Dab]T; lactam 4-C) | 39 | 0.125 | 0.25 | 0.25 | 0.5 | 0.5 (≈ 0.399 µM) | 0.25 | 2 | 4 (≈ 3.19 µM)
7 | CC(C)C[C@@H]1NC(=O)[C@@H](Cc2ccccc2)NC(=O)[C@H](CCN)NC(=O)[C@@H](NC(=O)[C@H](CN)NC(=O)[C@@H](NC(=O)[C@H](CCN)NC(=O)c2ccnc(-c3cccc(Cl)c3)c2)[C@@H](C)O)CCNC(=O)[C@H]([C@@H](C)O)NC(=O)[C@H](CCN)NC(=O)[C@H](CCN)NC1=O (X19-[Dab]T[Dap][Dab][Dab][dF]L[Dab][Dab]T; lactam 4-C) | 34 | 0.125 | 0.5 | 0.25 | 0.5 | 0.5 (≈ 0.395 µM) | 0.5 | 1 | 1 (≈ 0.791 µM)
8 | COc1ccc(-c2cc(C(=O)N[C@@H](CCN)C(=O)N[C@H](C(=O)N[C@@H](CN)C(=O)N[C@H]3CCNC(=O)[C@H]([C@@H](C)O)NC(=O)[C@H](CCN)NC(=O)[C@H](CCN)NC(=O)[C@H](CC(C)C)NC(=O)[C@@H](Cc4ccccc4)NC(=O)[C@H](CCN)NC3=O)[C@@H](C)O)ccn2)cc1 (X9-[Dab]T[Dap][Dab][Dab][dF]L[Dab][Dab]T; lactam 4-C) | 78 | 0.25 | 0.25 | 0.25 | 2 | 2 (≈ 1.59 µM) | 0.5 | 2 | 8 (≈ 6.35 µM)
9 | CC(C)C[C@@H]1NC(=O)[C@@H](Cc2ccccc2)NC(=O)[C@H](CCN)NC(=O)[C@@H](NC(=O)[C@H](CN)NC(=O)[C@@H](NC(=O)[C@H](CCN)NC(=O)c2ccc(Cl)c(-c3ccccc3)c2)[C@@H](C)O)CCNC(=O)[C@H]([C@@H](C)O)NC(=O)[C@H](CCN)NC(=O)[C@H](CCN)NC1=O (X12-[Dab]T[Dap][Dab][Dab][dF]L[Dab][Dab]T; lactam 4-C) | 14 | 0.25 | 0.25 | 0.5 | 1 | 1 (≈ 0.791 µM) | 1 | 0.5 | 1 (≈ 0.791 µM)
10 | CC(C)C[C@@H]1NC(=O)[C@@H](Cc2ccccc2)NC(=O)[C@H](CCN)NC(=O)[C@@H](NC(=O)[C@H](CN)NC(=O)[C@@H](NC(=O)[C@H](CCN)NC(=O)c2ccnc(-c3ccccc3)c2)[C@@H](C)O)CCNC(=O)[C@H]([C@@H](C)O)NC(=O)[C@H](CCN)NC(=O)[C@H](CCN)NC1=O ({Isonicotinoyl(2-Ph)}-[Dab]T[Dap][Dab][Dab][dF]L[Dab][Dab]T; lactam 4-C) | 82 | 0.125 | 0.25 | 0.25 | 1 | 1 (≈ 0.813 µM) | 0.25 | 2 | 4 (≈ 3.25 µM)
11 | CC(C)C[C@@H]1NC(=O)[C@@H](Cc2ccccc2)NC(=O)[C@H](CCN)NC(=O)[C@@H](NC(=O)[C@H](CCN)NC(=O)[C@@H](N)[C@@H](C)O)CCNC(=O)[C@H]([C@@H](C)O)NC(=O)[C@H](CCN)NC(=O)[C@H](CCN)NC1=O [POLYMYXIN B NONAPEPTIDE] (H-T[Dab][Dab][Dab][dF]L[Dab][Dab]T; lactam 3-C) | > 100 | > 64 | > 64 | > 64 | > 64 | > 64 | > 64 | > 64 | > 64
12 | CC(C)C[C@@H]1NC(=O)[C@@H](Cc2ccccc2)NC(=O)[C@H](CCN)NC(=O)[C@@H](NC(=O)[C@H](CN)NC(=O)[C@@H](NC(=O)[C@H](CCN)NC(=O)c2ccc(-c3ccccc3)c(C#N)c2)[C@@H](C)O)CCNC(=O)[C@H]([C@@H](C)O)NC(=O)[C@H](CCN)NC(=O)[C@H](CCN)NC1=O (X8-[Dab]T[Dap][Dab][Dab][dF]L[Dab][Dab]T; lactam 4-C) | 32 | 0.5 | 0.5 | 0.25 | 1 | 1 (≈ 0.797 µM) | 1 | 2 | 4 (≈ 3.19 µM)
